The list is not random: actives were taken first. Their share in the collection is about 2.9%.
M18AAP inhibitor – PfM18AAP enzyme inhibition; recombinant PfM18AAP, H-Glu-NHMec fluorogenic cleavage; inhibition, % at 7.35 µM; 290,000 tested, 1.2% active;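 active = inhibition above the campaign mean inhibition over all tested compounds plus 3 SD, cut at about 28% in these data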;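 also: 0% = plate median of test compound wells and 100% = 2 mM ZnCl2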
Hck-Nef inh – inhibitors of human Hck kinase activated by Nef; P08631; Recombinant Hck-YEEI plus Nef, Z-Lyte FRET kinase assay; inhibition, % at 20 µM; 220,000 tested, 0.68% active; AID 463187;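 active = Hck-Nef kinase inhibition above about 50%, limit read from the data; inactive = inhibition below that limit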;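 also: 0% = DMSO with Hck plus Nef and 100% = Hck alone without Nef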
Target sequence (P08631 whole entry, looked up): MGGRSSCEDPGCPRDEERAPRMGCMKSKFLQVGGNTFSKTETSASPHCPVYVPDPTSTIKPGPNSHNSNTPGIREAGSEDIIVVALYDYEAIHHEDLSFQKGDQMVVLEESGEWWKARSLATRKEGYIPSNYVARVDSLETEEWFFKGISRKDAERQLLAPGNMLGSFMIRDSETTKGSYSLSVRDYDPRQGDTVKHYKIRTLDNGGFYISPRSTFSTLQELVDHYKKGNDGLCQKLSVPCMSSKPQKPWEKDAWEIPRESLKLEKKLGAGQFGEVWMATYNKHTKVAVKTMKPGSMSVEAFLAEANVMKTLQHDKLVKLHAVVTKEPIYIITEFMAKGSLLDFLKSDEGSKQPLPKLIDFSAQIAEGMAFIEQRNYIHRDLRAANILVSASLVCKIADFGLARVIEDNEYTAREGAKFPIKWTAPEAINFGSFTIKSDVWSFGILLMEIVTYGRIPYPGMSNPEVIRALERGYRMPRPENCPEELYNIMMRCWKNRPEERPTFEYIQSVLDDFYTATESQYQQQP
Runt-SMMHC FRET – inhibitors of human RUNX1 Runt domain binding to CBFb-SMMHC. Q01196+Q13951. Cerulean-Runt/Venus-CBFb-SMMHC FRET ratio 530/480, 1 h. inhibition, % at 20 µM. 220,000 tested, 0.74% active. AID 1434;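 active = mean inhibition across duplicate retests at 20 µM reaching about 50%, limit read from the data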;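 also: 0% = DMSO wells and 100% = wells with excess untagged CBFb-SMMHC; inhibitors lower the FRET ratio by blocking Runt binding to CBFb-SMMHC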
Runt-CBFb FRET – inhibitors of human RUNX1 Runt domain binding to CBFb | Cerulean-Runt/Venus-CBFb FRET ratio 530/480, 1 h | Q01196+Q13951 | inhibition, % at 20 µM | 220,000 tested, 0.46% active | AID 1496;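 active = inhibition over about 50% at 20 µM in the single-dose screen, limit read from the data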;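 also: 0% = DMSO wells and 100% = excess unlabeled CBFb competitor control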
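Assay system: Cerulean-Runt domain / Medium: Tris 50 mM pH 7.5, KCl, K2SO4, 0.01% BSA / Timing: protein complex preformed 1 h, compound exposure 1 h, room temperature, dark / Measured by: FRET, excitation 422 nm, emission at 530 and 480 nm / Evaluation: loss of energy transfer signal / Control set: 5 µM unlabeled CBFb as full-inhibition high control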
RBBP9 inh – inhibitors of human serine hydrolase RBBP9; O75884; recombinant RBBP9, FP-Rh probe fluorescence polarization; inhibition, % at 7.94 µM; 220,000 tested, 0.2% active; AID 1515;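 active = inhibition above the campaign mean of all tested compounds plus 3 SD, cut at about 14% in these data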;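 also: plate controls were DMSO wells with RBBP9 for no effect and wells lacking RBBP9 protein for full effect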
Target sequence (O75884 whole entry, looked up): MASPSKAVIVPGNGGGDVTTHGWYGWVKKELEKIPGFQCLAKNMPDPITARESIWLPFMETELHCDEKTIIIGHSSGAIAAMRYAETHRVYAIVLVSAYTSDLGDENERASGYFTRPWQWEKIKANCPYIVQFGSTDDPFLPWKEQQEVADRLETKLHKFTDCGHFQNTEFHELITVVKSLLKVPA
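System: RBBP9 protein / Quantity: 2.5 µM RBBP9 dispensing solution, before mixing / Also added: Serine-hydrolase probe FP-Rh, 375 nM pre-mixing / Dosing: 7.94 µM single dose, 0.794% DMSO / Timing: enzyme-compound preincubation 30 min, then probe labeling 45 min, 25 °C / Signal: FP readout at 525/598 nm / Controls: DMSO-treated enzyme wells and wells lacking RBBP9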
RanGTP-Imp inh – disruptors of Ran-importin-beta complex formation – biochemical, FRET, CFP-Ran, YFP-importin-beta, homogeneous, primary screen; cell-free CFP-Ran/YFP-importin-beta FRET ratio; inhibition, % (test concentration not listed); 300,000 tested, 1.1% active; AID 2216;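 active = more than half of the replicate wells show a fall in the fluorescence ratio signal beyond about 16%, limit read from the data, passing the limit was not always enough; inconclusive = exactly half of the replicate wells pass the set limit; inactive = fewer than half of replicates pass the limit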;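 also: 0% = DMSO wells and 100% = Ran loaded with GDP instead of GTP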
YIC FRET counter – counter-screen for RanGTP-importin-beta inhibitors: YIC FRET probe | shares compounds with RanGTP-Imp inh | Purified YIC probe, intramolecular FRET ratio YFP/CFP | IC50, µM | 1,000 tested, 40% active;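 active = fitted half-maximal inhibitory concentration no more than tenfold above the top dose tested; inconclusive = flat fit with 30 to 70% activity, or poor fit; inactive = half-maximal concentration beyond tenfold above the top dose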
* hit, by the source's call; ? = inconclusive; . = not tested or not shown.

SMILES | M18AAP inhibitor | Hck-Nef inh | Runt-SMMHC FRET | Runt-CBFb FRET | RBBP9 inh | RanGTP-Imp inh | YIC FRET counter
FC(F)(F)c1ccccc1-n1c(-c2ccco2)n[nH]c1=S | 13 | . | . | . | . | 5 | .
Clc1ccc(-c2nc3ccccn3c2CN2CCCCC2)cc1 | -3 | 11 | -1 | -1 | -9 | . | .
CCCCc1cc(=O)oc2cc(C)cc(O)c12 | 1 | -1 | -44 | . | -6 | 1 | .
COc1ccc(N2C(=O)c3ccccc3NC2c2cccnc2)cc1 (stereo unspecified) | 1 | 41 | 3 | 0 | -9 | 16* | >50
Fc1ccc(-c2nc3ccncc3[nH]2)cc1 | -10 | 5 | -5 | 2 | -1 | 2 | .
CC1CCN(c2nc3ccccc3nc2C(C#N)C(=O)OC2CCCCC2)CC1 (stereo unspecified) | 0 | 1 | -17 | -1 | 1 | 20* | 15*
Cc1ccc(-c2nc3cc(N)ccc3o2)cc1 | 0 | 0 | -5 | -2 | -5 | 21* | >50
CC(C)Sc1nnc(CNC(=O)C23CC4CC(CC(C4)C2)C3)n1C1CCCCC1 | 12 | 0 | -6 | -8 | -4 | 20* | >50
Cc1cc(C)c(OCC(=O)Nc2nnc(-c3ccco3)o2)c(C)c1 | -1 | -32 | 0 | 1 | -6 | -1 | .
CCC(=O)Nc1nc(-c2ccc3c(c2)OCCO3)cs1 | 3 | 3 | -1 | -1 | -4 | 7 | .
CN(C(=O)/C=C/c1ccccc1)C1CCCCC1 | . | . | . | . | . | -1 | .
COc1cc2c(cc1OC)CN(Cc1cccs1)CC2 | -7 | -4 | 7 | 6 | 8 | 18* | >50
CC(C)CCNC(=O)C(c1ccco1)N(Cc1ccc(F)cc1)C(=O)c1snc(C(N)=O)c1N (stereo unspecified) | 6 | 6 | 0 | -2 | -9 | 29* | >50
CCCCn1c(N)c(N(CCOC)C(=O)CN2c3ccccc3CC2C)c(=O)[nH]c1=O (stereo unspecified) | -2 | 17 | 31 | 33 | -8 | 38* | >50
O=C(c1ccc(-c2ccccc2)cc1)c1ccc([N+](=O)[O-])cc1 | 5 | 3 | -3 | 0 | -8 | 0 | .
O=c1c2ccccc2sc2ccc(C#CC3(O)CCCCC3)cc12 | . | . | . | . | . | 30* | 22*
O=C(CCCO)NNc1c2ccccc2nc2ccccc12 | -3 | 23 | 17 | 14 | 3 | 25* | >50
COc1ccc(OCC(=O)NNc2c3ccccc3nc3ccccc23)cc1 | 0 | 1 | 9 | 6 | -2 | 27* | >50
CC1CCN(C(=O)C(=O)c2cn(CC(=O)N3CCCC3)c3ccccc23)CC1 | 7 | . | . | . | . | 0 | .
C[C@H](O)c1[nH]c2cc(F)ccc2c1[C@H](C)O | 10 | . | . | . | . | 18* | >50
COc1cc(NC(=O)c2cc(-c3cccs3)on2)cc(OC)c1OC | 9 | 0 | -3 | -2 | 1 | 28* | >50
Cc1cc(-c2ccco2)n2c(nc3ccccc32)c1C#N | 6 | 0 | -221 | -48 | 3 | -37 | .
O=C(O)c1cccc(Nc2c3ccccc3nc3ccccc23)c1 | 5 | . | . | . | . | 20* | >50
Cc1c(CCC(=O)NC2CC2)c(=O)oc2c(C)c(O)ccc12 | 9 | . | . | . | . | 27* | 20*
CCC1CCCCN1C(=O)COc1cccc2c1CCN(C)C2=O (stereo unspecified) | -3 | -36 | -1 | 0 | -3 | 18* | >50
SMILES | M18AAP inhibitor | Hck-Nef inh | Runt-SMMHC FRET | Runt-CBFb FRET | RBBP9 inh | RanGTP-Imp inh | YIC FRET counter
O=C(CSc1nnc(CNC(=O)c2ccccc2)o1)NCc1ccccc1Cl | 1 | . | . | . | . | 0 | .
Cc1ccc(S(=O)(=O)NNC(=O)c2ccc(O)cc2)cc1 | 28 | -2 | 0 | 2 | -12 | 6 | .
CSCC(C)N1CCC(N2CCC(C(=O)NCc3ccccn3)CC2)CC1 (stereo unspecified) | -9 | . | . | . | . | 19* | >50
N#Cc1ccc(/C=C(\C(=O)C(=O)O)c2ccc3ccccc3n2)cc1 | 8 | 32 | 64* | 30 | -11 | 20* | 12*
CCN(CC)c1ccc(C=Nc2ccc(N(C)C)cc2)c(O)c1 | 19 | -24 | -40 | 3 | 5 | 2 | .
COc1ccc(-n2c(C)cc(/C=C3/SC(=S)N(C)C3=O)c2C)cc1 | 1 | 3 | -51 | -7 | -9 | 23* | >50
COc1ccc(S(=O)(=O)NC(C)C(=O)Nc2ccc3c(c2)OCCO3)cc1OC (stereo unspecified) | 0 | . | . | . | . | 2 | .
CN(/N=C/c1ccc(N(C)C)cc1)C1=NS(=O)(=O)c2ccccc21 | 4 | . | . | . | . | -2 | .
COc1ccc(OC)c(Nc2c3ccccc3nc3ccccc23)c1 | 6 | . | . | . | . | 32* | >50
CC1CC(C)CN(CCCNC(=O)c2ccc3c(c2)ncn3C2CCCC2)C1 (stereo unspecified) | -5 | . | . | . | . | -1 | .
O=C(COC(=O)c1cccnc1Nc1ccccc1F)NCCN1C(=O)CSC1=O | 4 | 1 | -3 | 1 | -5 | 27* | >50
COc1ccc(-c2cc(-c3ccccc3)c(C#N)c(S(C)=O)n2)cc1 (stereo unspecified) | 6 | 0 | -1 | -1 | 0 | 2 | .
CS(=O)(=O)c1ccc(Cl)c(NC(=O)CSc2nc3ccccc3c(=O)n2Cc2ccco2)c1 | . | . | . | . | . | 0 | .
OCCNc1nc(-c2ccccc2)nc2ccccc12 | 0 | 26 | 2 | 1 | -6 | 17* | >50
CC(C)c1ccccc1NC(=O)C1C2C=CC(C2)C1C(=O)O (stereo unspecified) | 0 | . | . | . | . | 24* | >50
Cc1c(CC(=O)O)c(=O)oc2c(C)c3occ(-c4ccc(F)cc4)c3cc12 | -17 | . | . | . | . | 24* | >50
OCCNc1c2ccccc2nc2ccccc12 | -2 | 34 | 116* | 109* | 0 | 40* | 4.9*
O=C1C=C(NCc2ccc(Cl)cc2)CC(c2ccco2)C1 (stereo unspecified) | 10 | -1 | -3 | -2 | 1 | 6 | .
Cc1ccc(C(=O)Nc2nnc(SCC(=O)N3CCCc4ccccc43)s2)cc1 | -2 | 2 | 1 | 1 | -4 | 39* | >50
C/C(N)=C(/C#N)C(=O)COc1ncnc2ccccc12 | 4 | 0 | . | . | 12 | 22* | >50
CCOc1ccc(S(=O)(=O)N2CCN(C(=O)c3ccccc3Cc3ccccc3)CC2)cc1 | . | . | . | . | . | 0 | .
C=CCOc1ccc(/C=C2\SC(N3CCCCC3)=NC2=O)cc1 | 3 | . | . | . | . | -2 | .

High-throughput results from PubChem.
